Measured values: ChEMBL document CHEMBL4145521, “Regioselective synthesis of 3,4-diaryl-5-unsubstituted isoxazoles, analogues of natural cytostatic combretastatin A4” (Eur J Med Chem, 2018)

Assays:
Paracentrotus lividus [1] = assay: Antimitotic activity against Paracentrotus lividus embryo assessed as embryo spinning after 15 mins to 20 hrs by light microscopy; assay type: functional
How it was run: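 Free-swimming blastulae from the same culture were used just after hatching (8–10 h post-fertilization). They were kept in filtered seawater at room temperature and exposed to 2-fold decreasing concentrations. Spinning at the well bottom instead of forward swimming was monitored from 15 min to 20 h under light microscopy. The effective threshold concentration was recorded from duplicates.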

Paracentrotus lividus [2] = assay: Antimitotic activity against Paracentrotus lividus embryo assessed as cleavage arrest measured at 5.5 hrs post fertilization by light microscopy; assay type: functional
How it was run: (§1)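 Sea urchin eggs were fertilized with diluted sperm and cultured at room temperature in filtered seawater with paddle agitation (60 rpm), at up to 2000 embryos/mL. The effective threshold concentration causing cleavage alteration, death before hatching or full mitotic arrest was scored in duplicate.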

Paracentrotus lividus [3] = assay: Antimitotic activity against Paracentrotus lividus embryo assessed as cleavage alteration measured at 2.5 hrs post fertilization by light microscopy; assay type: functional; how it was run: as §1
Paracentrotus lividus [4] = assay: Toxicity in Paracentrotus lividus embryo assessed as embryo destruction at 2 to 4 uM by light microscopy; assay type: organism-based; conditions: in vivo
Paracentrotus lividus [5] = assay: Toxicity in Paracentrotus lividus embryo assessed as embryo death at 2 to 4 uM by light microscopy; assay type: organism-based; conditions: in vivo

Q: With `COc1ccc(-c2noc(C(=O)O)c2-c2cc(OC)c(OC)c(OC)c2)cc1` as the molecule, how does the EC (Paracentrotus lividus [1]) read?
A: >5 µM

Q: And the EC (Paracentrotus lividus [2])?
A: 2 µM

Q: And the EC (Paracentrotus lividus [3])?
A: 0.2 µM

Q: How did the EC (Paracentrotus lividus [1]) turn out when `CCOC(=O)C1O[N+]([O-])=C(c2ccc(OC)cc2)C1c1ccc([N+](=O)[O-])cc1` (centres undefined) was run?
A: >4 µM

Q: What about the EC (Paracentrotus lividus [2]) of the same molecule?
A: >4 µM

Q: And the EC (Paracentrotus lividus [3])?
A: >4 µM

Q: How did the EC (Paracentrotus lividus [1]) turn out when `COc1ccc(-c2nocc2-c2cccs2)cc1` was run?
A: >4 µM

Q: What about the EC (Paracentrotus lividus [2]) of the same molecule?
A: >4 µM

Q: What about the EC (Paracentrotus lividus [3]) of the same molecule?
A: 0.5 µM

Q: What does the source list for `COc1ccc(-c2nocc2-c2cccc(OC)c2)cc1`?
A: EC (Paracentrotus lividus [1]): >10 µM; EC (Paracentrotus lividus [2]): 4 µM; EC (Paracentrotus lividus [3]): 0.52 µM

Q: How did the EC (Paracentrotus lividus [1]) turn out when `COc1cc(-c2conc2-c2ccccc2)c(OC)c2c1OCO2` was run?
A: >4 µM

Q: And the EC (Paracentrotus lividus [2])?
A: >4 µM

Q: What about the EC (Paracentrotus lividus [3]) of the same molecule?
A: 2 µM

Q: `COc1ccc(-c2nocc2-c2cnn(C)c2)cc1` was tested. Which EC (Paracentrotus lividus [1]) did it give?
A: >4 µM

Q: What about the EC (Paracentrotus lividus [2]) of the same molecule?
A: >4 µM

Q: And the EC (Paracentrotus lividus [3])?
A: >4 µM

Q: For `CCOC(=O)C1O[N+]([O-])=C(c2ccc(OC)cc2)C1c1ccc(Cl)cc1` (centres undefined), which EC (Paracentrotus lividus [1]) is on record?
A: >4 µM

Q: And the EC (Paracentrotus lividus [2])?
A: >4 µM

Q: And the EC (Paracentrotus lividus [3])?
A: >4 µM

Q: For `COc1ccc(-c2noc(C(=O)O)c2-c2cccc(OC)c2)cc1`, which EC (Paracentrotus lividus [1]) is on record?
A: >4 µM

Q: And the EC (Paracentrotus lividus [2])?
A: >4 µM

Q: And the EC (Paracentrotus lividus [3])?
A: >4 µM

Q: Which results are given for `COc1ccc(/C=C(/c2ccccc2)[N+](=O)[O-])cc1`?
A: EC (Paracentrotus lividus [1]): 4 µM; EC (Paracentrotus lividus [2]): 4 µM; EC (Paracentrotus lividus [3]): 2 µM

Q: `COc1cc(/C=C(/c2ccccc2)[N+](=O)[O-])c(OC)c2c1OCO2` was tested. Which EC (Paracentrotus lividus [1]) did it give?
A: 1 µM

Q: What about the EC (Paracentrotus lividus [2]) of the same molecule?
A: 4 µM

Q: And the Activity (Paracentrotus lividus [4])?
A: Toxic

Q: What about the EC (Paracentrotus lividus [3]) of the same molecule?
A: 2 µM

Q: What about the Activity (Paracentrotus lividus [5]) of the same molecule?
A: Toxic

Q: Which results are given for `COc1ccc(-c2conc2-c2ccccc2)cc1`?
A: EC (Paracentrotus lividus [1]): 0.1 µM; EC (Paracentrotus lividus [2]): 0.05 µM; EC (Paracentrotus lividus [3]): 0.005 µM

Q: `COc1ccc(-c2noc(C(=O)O)c2-c2ccc(Cl)cc2)cc1` was tested. Which EC (Paracentrotus lividus [1]) did it give?
A: >4 µM

Q: What about the EC (Paracentrotus lividus [2]) of the same molecule?
A: >4 µM

Q: What about the EC (Paracentrotus lividus [3]) of the same molecule?
A: >4 µM

Q: Which results are given for `COc1ccc(-c2noc(C(=O)O)c2-c2cc(OC)cc(OC)c2)cc1`?
A: EC (Paracentrotus lividus [1]): >40 µM; EC (Paracentrotus lividus [2]): >40 µM; EC (Paracentrotus lividus [3]): 20 µM

Q: `COc1cc(-c2conc2-c2ccccc2)cc(OC)c1OC` was tested. Which EC (Paracentrotus lividus [1]) did it give?
A: >4 µM

Q: And the EC (Paracentrotus lividus [2])?
A: >4 µM

Q: And the EC (Paracentrotus lividus [3])?
A: 4 µM

Q: How did the EC (Paracentrotus lividus [1]) turn out when `COc1ccc(/C=C\c2cc(OC)c(OC)c(OC)c2)cc1O` [COMBRETASTATIN A4] was run?
A: 0.05 µM

Q: What about the EC (Paracentrotus lividus [2]) of the same molecule?
A: 0.01 µM

Q: And the EC (Paracentrotus lividus [3])?
A: 0.002 µM

Q: `CCOC(=O)C1O[N+]([O-])=C(c2ccc(OC)cc2)C1c1cccc(OC)c1` (centres undefined) was tested. Which EC (Paracentrotus lividus [1]) did it give?
A: >4 µM

Q: And the EC (Paracentrotus lividus [2])?
A: >4 µM

Q: What about the EC (Paracentrotus lividus [3]) of the same molecule?
A: 4 µM

Q: For `CCOC(=O)C1O[N+]([O-])=C(c2ccc(OC)cc2)C1c1cc(OC)cc(OC)c1` (centres undefined), which EC (Paracentrotus lividus [1]) is on record?
A: >4 µM

Q: And the EC (Paracentrotus lividus [2])?
A: >4 µM

Q: And the EC (Paracentrotus lividus [3])?
A: >4 µM

Q: Which EC (Paracentrotus lividus [1]) does the source give for `CCOC(=O)C1O[N+]([O-])=C(c2ccccc2)C1c1cc(OC)c2c(c1OC)OCO2` (centres undefined) here?
A: >4 µM

Q: And the EC (Paracentrotus lividus [2])?
A: >4 µM

Q: What about the EC (Paracentrotus lividus [3]) of the same molecule?
A: >4 µM

Q: `COc1ccc(/C(=C/c2cc(OC)c(OC)c(OC)c2)[N+](=O)[O-])cc1` was tested. Which EC (Paracentrotus lividus [1]) did it give?
A: >4 µM

Q: And the EC (Paracentrotus lividus [2])?
A: 4 µM

Q: And the Activity (Paracentrotus lividus [4])?
A: Toxic

Q: And the EC (Paracentrotus lividus [3])?
A: 1 µM

Q: And the Activity (Paracentrotus lividus [5])?
A: Toxic

Q: How did the EC (Paracentrotus lividus [1]) turn out when `COc1ccc(/C(=C/c2cccs2)[N+](=O)[O-])cc1` was run?
A: 2 µM

Q: What about the EC (Paracentrotus lividus [2]) of the same molecule?
A: 2 µM

Q: And the Activity (Paracentrotus lividus [4])?
A: Toxic

Q: And the EC (Paracentrotus lividus [3])?
A: 0.2 µM

Q: And the Activity (Paracentrotus lividus [5])?
A: Toxic

Q: Which results are given for `COc1ccc(-c2nocc2-c2ccc([N+](=O)[O-])cc2)cc1`?
A: EC (Paracentrotus lividus [1]): >4 µM; EC (Paracentrotus lividus [2]): >4 µM; EC (Paracentrotus lividus [3]): >4 µM

Q: What does the source list for `COc1cc(-c2c(-c3ccccc3)noc2C(=O)O)c(OC)c2c1OCO2`?
A: EC (Paracentrotus lividus [1]): >4 µM; EC (Paracentrotus lividus [2]): >4 µM; EC (Paracentrotus lividus [3]): >4 µM

Q: How did the EC (Paracentrotus lividus [1]) turn out when `COc1ccc(-c2nocc2-c2cc(OC)cc(OC)c2)cc1` was run?
A: >10 µM

Q: And the EC (Paracentrotus lividus [2])?
A: 2 µM

Q: What about the EC (Paracentrotus lividus [3]) of the same molecule?
A: 0.2 µM

Q: Which results are given for `COc1ccc(-c2nocc2-c2ccc(Cl)cc2)cc1`?
A: EC (Paracentrotus lividus [1]): >4 µM; EC (Paracentrotus lividus [2]): >4 µM; EC (Paracentrotus lividus [3]): >4 µM

Q: How did the EC (Paracentrotus lividus [1]) turn out when `CCOC(=O)C1O[N+]([O-])=C(c2ccc(OC)cc2)C1c1cc(OC)c(OC)c(OC)c1` (centres undefined) was run?
A: >4 µM

Q: And the EC (Paracentrotus lividus [2])?
A: >4 µM

Q: What about the EC (Paracentrotus lividus [3]) of the same molecule?
A: >4 µM

Q: What does the source list for `COc1ccc(/C(=C/c2cnn(C)c2)[N+](=O)[O-])cc1`?
A: EC (Paracentrotus lividus [1]): >4 µM; EC (Paracentrotus lividus [2]): >4 µM; EC (Paracentrotus lividus [3]): 2 µM
